In ChEMBL document CHEMBL1142154, “High-level vancomycin-resistant Staphylococcus aureus isolates associated with a polymicrobial biofilm” (2007):
In brackets after ≈: the same amount, converted by molar mass.

Columns and labels:
Format in all cases: functional
Staphylococcus aureus [1] = test: Antibacterial activity against methicillin-resistant Staphylococcus aureus isolate 2513
In short: (§1)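 MICs by broth microdilution in cation-adjusted Mueller-Hinton broth, following CLSI guidelines. Test isolates were clinical VRE (E. faecium), MRSA and VRSA recovered from patient sites or from nephrostomy tube biofilm. Biofilm isolates were obtained by PBS lumen washes of tube segments, dilution in Butterfield buffer and plating on selective and blood agars at 35°C for 24 to 48 h.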

Staphylococcus aureus [2] = test: Antibacterial activity against vancomycin-resistant Staphylococcus aureus isolate 2514; in short: as §1
Staphylococcus aureus [3] = test: Antibacterial activity against methicillin-resistant Staphylococcus aureus isolate 5735; in short: as §1
Staphylococcus aureus [4] = test: Antibacterial activity against vancomycin-resistant Staphylococcus aureus isolate 595; in short: as §1
Staphylococcus aureus [5] = test: Antibacterial activity against methicillin-resistant Staphylococcus aureus isolate 5733; in short: as §1
Staphylococcus aureus [6] = test: Antibacterial activity against methicillin-resistant Staphylococcus aureus isolate 2530; in short: as §1
Staphylococcus aureus [7] = test: Antibacterial activity against methicillin-resistant Staphylococcus aureus isolate 5739; in short: as §1
Staphylococcus aureus [8] = test: Antibacterial activity against vancomycin-resistant Staphylococcus aureus isolate 5734; in short: as §1
Staphylococcus aureus [9] = test: Antibacterial activity against methicillin-resistant Staphylococcus aureus isolate 5736; in short: as §1
Staphylococcus aureus [10] = test: Antibacterial activity against methicillin-resistant Staphylococcus aureus isolate 5737; in short: as §1
Enterococcus faecium [11] = test: Antibacterial activity against Enterococcus faecium isolate 5749
Enterococcus faecalis [12] = test: Antibacterial activity against Enterococcus faecalis isolate 5744
Enterococcus faecalis [13] = test: Antibacterial activity against Enterococcus faecalis isolate 5743
Enterococcus faecium [14] = test: Antibacterial activity against Enterococcus faecium isolate 5752; in short: as §1
Enterococcus faecalis [15] = test: Antibacterial activity against Enterococcus faecalis isolate 5742
Enterococcus faecium [16] = test: Antibacterial activity against Enterococcus faecium isolate 5751
Enterococcus faecalis [17] = test: Antibacterial activity against Enterococcus faecalis isolate 5746
Enterococcus faecalis [18] = test: Antibacterial activity against Enterococcus faecalis isolate 5745
Enterococcus faecium [19] = test: Antibacterial activity against Enterococcus faecium isolate 5750
Enterococcus faecium [20] = test: Antibacterial activity against Enterococcus faecium isolate 2547; in short: as §1
Enterococcus faecium [21] = test: Antibacterial activity against Enterococcus faecium isolate 5753

GENTAMICIN
MIC (Staphylococcus aureus [1]): < 4 µg/mL
MIC (Staphylococcus aureus [2]): 64 µg/mL
MIC (Staphylococcus aureus [3]): 16 µg/mL
MIC (Staphylococcus aureus [4]): 32 µg/mL
MIC (Staphylococcus aureus [5]): > 64 µg/mL
MIC (Staphylococcus aureus [6]): < 4 µg/mL
MIC (Staphylococcus aureus [7]): > 64 µg/mL
MIC (Staphylococcus aureus [8]): > 64 µg/mL
MIC (Staphylococcus aureus [9]): > 64 µg/mL
MIC (Staphylococcus aureus [10]): > 64 µg/mL

O=C(N[C@H](CO)[C@H](O)c1ccc([N+](=O)[O-])cc1)C(Cl)Cl [CHLORAMPHENICOL]
MIC (Enterococcus faecium [11]): 4 µg/mL (≈ 12.4 µM)
MIC (Enterococcus faecalis [12]): 16 µg/mL (≈ 49.5 µM)
MIC (Enterococcus faecalis [13]): 8 µg/mL (≈ 24.8 µM)
MIC (Enterococcus faecium [14]): 8 µg/mL (≈ 24.8 µM)
MIC (Enterococcus faecalis [15]): 8 µg/mL (≈ 24.8 µM)
MIC (Enterococcus faecium [16]): ≤ 2 µg/mL
MIC (Enterococcus faecalis [17]): 16 µg/mL (≈ 49.5 µM)
MIC (Enterococcus faecalis [18]): 8 µg/mL (≈ 24.8 µM)
MIC (Enterococcus faecium [19]): 8 µg/mL (≈ 24.8 µM)
MIC (Enterococcus faecium [20]): 8 µg/mL (≈ 24.8 µM)
MIC (Enterococcus faecium [21]): 4 µg/mL (≈ 12.4 µM)

C[C@H]1COc2c(N3CCN(C)CC3)c(F)cc3c(=O)c(C(=O)O)cn1c23.C[C@H]1COc2c(N3CCN(C)CC3)c(F)cc3c(=O)c(C(=O)O)cn1c23.O [LEVOFLOXACIN]
MIC (Staphylococcus aureus [1]): 16 µg/mL
MIC (Staphylococcus aureus [2]): 16 µg/mL
MIC (Staphylococcus aureus [3]): 16 µg/mL
MIC (Staphylococcus aureus [4]): 16 µg/mL
MIC (Staphylococcus aureus [5]): 16 µg/mL
MIC (Staphylococcus aureus [6]): 16 µg/mL
MIC (Staphylococcus aureus [7]): 16 µg/mL
MIC (Staphylococcus aureus [8]): 16 µg/mL
MIC (Staphylococcus aureus [9]): 16 µg/mL
MIC (Staphylococcus aureus [10]): 16 µg/mL

CO[C@H]1/C=C/O[C@@]2(C)Oc3c(C)c(O)c4c(O)c(c(/C=N/N5CCN(C)CC5)c(O)c4c3C2=O)NC(=O)/C(C)=C\C=C\[C@H](C)[C@H](O)[C@@H](C)[C@@H](O)[C@@H](C)[C@H](OC(C)=O)[C@@H]1C [RIFAMPIN]
MIC (Enterococcus faecium [11]): > 4 µg/mL
MIC (Enterococcus faecalis [12]): 0.5 µg/mL (≈ 0.608 µM)
MIC (Enterococcus faecalis [13]): 1 µg/mL (≈ 1.22 µM)
MIC (Enterococcus faecium [14]): > 4 µg/mL
MIC (Enterococcus faecalis [15]): 1 µg/mL (≈ 1.22 µM)
MIC (Enterococcus faecium [16]): > 4 µg/mL
MIC (Enterococcus faecalis [17]): 2 µg/mL (≈ 2.43 µM)
MIC (Enterococcus faecalis [18]): 1 µg/mL (≈ 1.22 µM)
MIC (Enterococcus faecium [19]): 4 µg/mL (≈ 4.86 µM)
MIC (Enterococcus faecium [20]): > 4 µg/mL
MIC (Enterococcus faecium [21]): > 4 µg/mL

C[C@H]1c2cccc(O)c2C(=O)C2=C(O)[C@]3(O)C(=O)C(C(N)=O)=C(O)[C@@H](N(C)C)[C@@H]3[C@@H](O)[C@@H]21.O [DOXYCYCLINE]
MIC (Staphylococcus aureus [1]): ≤ 0.25 µg/mL
MIC (Enterococcus faecium [11]): 8 µg/mL
MIC (Enterococcus faecalis [12]): 8 µg/mL
MIC (Staphylococcus aureus [2]): 4 µg/mL
MIC (Staphylococcus aureus [3]): 4 µg/mL
MIC (Enterococcus faecalis [13]): 4 µg/mL
MIC (Enterococcus faecium [14]): 16 µg/mL
MIC (Enterococcus faecalis [15]): 4 µg/mL
MIC (Enterococcus faecium [16]): 16 µg/mL
MIC (Staphylococcus aureus [4]): 4 µg/mL
MIC (Enterococcus faecalis [17]): ≤ 0.25 µg/mL
MIC (Enterococcus faecalis [18]): 4 µg/mL
MIC (Staphylococcus aureus [5]): 4 µg/mL
MIC (Staphylococcus aureus [6]): ≤ 0.25 µg/mL
MIC (Staphylococcus aureus [7]): ≤ 0.25 µg/mL
MIC (Enterococcus faecium [19]): 16 µg/mL
MIC (Enterococcus faecium [20]): 16 µg/mL
MIC (Staphylococcus aureus [8]): 8 µg/mL
MIC (Staphylococcus aureus [9]): 4 µg/mL
MIC (Staphylococcus aureus [10]): 0.5 µg/mL
MIC (Enterococcus faecium [21]): 8 µg/mL

CN[C@H](CC(C)C)C(=O)N[C@H]1C(=O)N[C@@H](CC(N)=O)C(=O)N[C@H]2C(=O)N[C@H]3C(=O)N[C@H](C(=O)N[C@H](C(=O)O)c4cc(O)cc(O)c4-c4cc3ccc4O)[C@H](O)c3ccc(c(Cl)c3)Oc3cc2cc(c3O[C@@H]2O[C@H](CO)[C@@H](O)[C@H](O)[C@H]2O[C@H]2C[C@](C)(N)[C@H](O)[C@H](C)O2)Oc2ccc(cc2Cl)[C@H]1O [VANCOMYCIN]
MIC (Enterococcus faecalis [12]): 2 µg/mL (≈ 1.38 µM)
MIC (Staphylococcus aureus [2]): 32 µg/mL (≈ 22.1 µM)
MIC (Enterococcus faecalis [13]): 2 µg/mL (≈ 1.38 µM)
MIC (Enterococcus faecalis [15]): 2 µg/mL (≈ 1.38 µM)
MIC (Enterococcus faecium [16]): 256 µg/mL (≈ 177 µM)
MIC (Staphylococcus aureus [4]): 64 µg/mL (≈ 44.2 µM)
MIC (Enterococcus faecalis [17]): 2 µg/mL (≈ 1.38 µM)
MIC (Enterococcus faecalis [18]): 2 µg/mL (≈ 1.38 µM)
MIC (Enterococcus faecium [19]): 256 µg/mL (≈ 177 µM)
MIC (Enterococcus faecium [21]): 256 µg/mL (≈ 177 µM)
